IEC-6 tox – IEC-6 cytotoxicity, counter-screen for KLF5 inhibitors; inhibition, % at 5 µM; luminescence viability; 290,000 compounds, 0.78% hits; AID 1825; in the data active = inhibition above about 22%
APP transl inh – APP translation inhibition. SH-SY5Y APP 5'UTR-luciferase reporter, luminescence. inhibition, % at 2 µM. 190,000 compounds, 0.82% hits. AID 1285;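 active = inhibition above a set limit, derived from the sample mean plus 3 SD, cut at about 45% in these data; inconclusive = one replicate passes the limit while the other fails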
Ba/F3 V617F tox – reduce viability of Ba/F3 cells dependent on JAK2V617F. inhibition, % at 5.6 µM. Ba/F3 EpoR-JAK2V617F viability, ATP luminescence. 220,000 compounds, 1.1% hits;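 active = inhibition above the campaign mean plus 3 SD over all tested compounds, cut at about 24% in these data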;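 also: cytokine-independent growth of Ba/F3 cells driven by EpoR plus mutant JAK2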
MT stabilizer – stabilizes microtubules in HeLa cells; 200,000 compounds, 0.83% hits; % tubulin-high responders, % at 10 µM; HeLa tubulin immunostaining HCS, 24 h; share of cells brighter than vehicle mean+2SD;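 active = plate Z-score above 3 for both tubulin-high and condensed-nucleus cell shares, with cell loss under 80%, at 10 µM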;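 also: anti alpha tubulin signal scored within the nucleus-defined area of each cell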
b-catenin transl – modulators of beta-catenin nuclear translocation | HeLa beta-catenin nuclear translocation, immunofluorescence imaging | nuclear translocation activity, % at 5 µM | 190,000 compounds, 0.3% hits | AID 1665;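 active = nuclear translocation activity above 50% at 5 µM, with a well cell count of 50 or more; inconclusive = wells under 50 cells across six images, flagged as toxic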;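 also: per-cell ratio of nuclear to cytoplasmic median beta-catenin stain intensity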
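Test system: human HeLa cells, native beta-catenin. Compound dosing: 5 µM primary single dose, 0.1% DMSO, 0.02–20 µM confirmation series. Incubation: compound exposure 24 h at 37°C. Detection: beta-catenin immunostaining with DAPI counterstain, 20x imaging, 6 fields/well. Read-out basis: Nuclear/cytoplasmic beta-catenin signal ratio, % activation.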
BaF3 parental – reduces parental Ba/F3 cell viability, JAK2V617F counter-screen. 220,000 compounds, 1.1% hits. inhibition, % at 5.6 µM. CellTiter-Glo ATP luminescence;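 active = inhibition above a per-campaign cutoff, the mean inhibition of all tested compounds plus 3 SD, cut at about 27% in these data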
Numbers stand for hits; - = inactive; ? = inconclusive; . = no result given. In the library only some 2.2% were active in any assay of this set; here they are far more common.

SMILES | IEC-6 tox | APP transl inh | Ba/F3 V617F tox | MT stabilizer | b-catenin transl | BaF3 parental
O=C(c1cccc(F)c1)N1CCN(c2cccc(Cl)c2)CC1 | - | - | - | 21 | . | -
Cc1ccc(N(C(=O)Cn2nnc(-c3ccc(F)cc3)n2)C(C(=O)NC(C)(C)C)c2ccncc2)cc1 (centres undefined) | - | - | - | - | - | -
CCc1c(C(=O)N2CCN(c3ccccc3F)CC2)[nH]c(C)c1C(C)=O | - | - | - | - | . | -
Cc1c(OCC(=O)NC2CCN(Cc3ccccc3)CC2)ccc2c3c(c(=O)oc12)CCC3 | - | . | . | . | . | .
CCCCc1c(C)c(C#N)c2nc3ccccc3n2c1Cl | - | 81.6 | - | - | - | -
COc1ccc2[nH]c(C)c(CCN(Cc3cccs3)C(=S)Nc3ccccc3)c2c1 | - | - | 33.8 | - | - | 46.5
COC(=O)c1nn(-c2ccc(OC)cc2)c(=O)cc1O | - | - | - | - | - | -
Cc1ccc2cc(CN(Cc3ccco3)C(=S)NCC3CCCO3)c(=O)[nH]c2c1 (centres undefined) | - | - | - | - | - | -
CCOc1ccc(/C=C2\C(=O)c3ccccc3OC2c2ccccc2)cc1 (centres undefined) | - | - | - | 36 | . | -
COc1ccc(C(=O)/C=C/C(=O)N(CC(=O)NC2CCCCC2)Cc2ccccc2)c(O)c1 | - | 73 | - | - | - | -
Nn1cnnc1SCC(=O)Nc1ccc(C2CCCCC2)cc1 | - | - | - | - | - | -
CCOc1ccc(S(=O)(=O)N2c3ccccc3CC2C)cc1 (centres undefined) | 67 | 94 | 77 | 17 | 163 | 76
COc1ccc(C(=O)Nc2cnn(Cc3ccc(Cl)cc3)c2)cc1OC | - | - | 35 | - | . | 36
O=C(c1cccc(S(=O)(=O)N2CCCC2)c1)N1CCN(c2ccccc2)CC1 | - | - | - | 18 | . | -
CC1(C)NC(=O)N(CCCCOc2ccc(Cl)cc2C=O)C1=O | - | - | 71 | - | - | 76
Cc1ccc(N(CC(=O)NCc2ccco2)C(=O)CCC(=O)Nc2nccs2)c(C)c1 | - | . | . | . | . | .
Oc1cccc(C(Nc2nccs2)c2ccc3cccnc3c2O)c1 (centres undefined) | 48 | 73 | 68 | - | - | 65
FC(F)(F)c1cccc(CN2CCC(c3cc(-c4cccs4)n[nH]3)CC2)c1 | - | - | - | 29 | - | -
Cc1cc(C)nc(SCc2ccc(C(=O)N/N=C/c3cccc(O)c3O)cc2)n1 | - | 62 | - | - | - | -
COc1ccc(NC(=O)N2CCc3ccccc3C2)c(OC)c1 | - | . | . | . | . | .
CCC(C)(C)NC(=O)c1ccc2c(c1)OCCO2 | - | - | - | - | - | -
COc1ccc(OC)c(C2=NOC(C(=O)NCc3cccs3)C2)c1 (centres undefined) | - | - | - | 23 | - | -
Cc1cc(C)c2nc(Cl)c(CN(Cc3ccco3)C(=O)Nc3ccccc3C)cc2c1 | - | 57 | - | 21 | - | -
OC(c1cc(-c2ccc(C(F)(F)F)cc2)nc(C(F)(F)F)c1)C1CCCCN1 (centres undefined) | 40 | . | 96 | . | - | 53
CC(C)(C)NC(=O)CSc1nc2cccnc2n1C1CCCCC1 | - | . | . | . | . | .
SMILES | IEC-6 tox | APP transl inh | Ba/F3 V617F tox | MT stabilizer | b-catenin transl | BaF3 parental
O=C1CCCN1CC(=O)N1CCCC(Nc2cccc(F)c2)C1 (centres undefined) | - | . | . | . | . | .
COc1ccc(NC(=S)N(CCc2c(C)[nH]c3ccc(C)cc23)Cc2cccs2)cc1 | - | - | - | - | - | -
COc1ccc(C(=O)N(Cc2ccccc2)Cc2cc3cc4c(cc3[nH]c2=O)OCCO4)cc1 | - | - | - | 36 | - | -
CCn1c(=O)cc(OCC(=O)NCc2ccco2)c2ccccc21 | - | - | - | - | - | -
O=C(Nc1cc(S(=O)(=O)Nc2ccc(Cl)cc2)ccc1O)c1ccc(S(=O)(=O)N2CCCCCC2)cc1 | - | - | - | - | - | -
Cc1n[nH]c(=O)nc1NC1CCCCC1 | - | 60 | - | - | - | -
CCc1cc(-c2n[nH]c(CCC(=O)O)c2-c2nc3ccccc3n2C)c(O)cc1O | - | - | - | - | - | -
N#CC1=C(N)Oc2cc3c(cc2C1c1ccc(Cl)cc1)OCO3 (centres undefined) | - | - | - | - | - | -
CCCCOC(=O)CSC1=C(C#N)C(c2ccc3c(c2)OCO3)CC(=O)N1 (centres undefined) | - | - | - | - | - | -
Cc1ccc(C(C)C)c(OCc2nn(CC(=O)c3ccc(OC(F)F)cc3)c3[n+]2CCCCC3)c1 | - | - | 49 | - | - | 30
CSc1ccc(/C=C(\NC(=O)c2ccc(C)cc2)C(=O)NN)cc1 | - | . | - | . | - | 57
CC(=O)Nc1ccc(NC(=O)Cn2cnc3c(cnn3C(C)(C)C)c2=O)cc1 | - | - | - | - | - | -
N=c1ccn(Cc2cccc(Cl)c2)cc1 | - | - | 88 | - | - | 66
Cc1ccc(Cl)c(NC(=O)COC(=O)c2ccccc2C(=O)c2ccc(Cl)c([N+](=O)[O-])c2)c1Cl | - | 52 | - | - | - | -
CCOC(=O)C(C)Sc1nc(=O)n2cccc(C)c2n1 (centres undefined) | - | - | - | - | - | -
Cc1nnc(NC2CCCCC2)[nH]c1=O | - | - | - | - | . | -
Cc1onc(C(=O)Nc2cccnc2Cl)c1[N+](=O)[O-] | - | - | - | - | - | -
COc1ccc2oc(=O)c(-c3csc(Nc4ccc(O)cc4)n3)cc2c1 | - | - | 60 | - | - | 28
COc1ccc(N=C2S/C(=C\c3ccc(C)o3)C(=O)N2CC(C)C)cc1 | - | 89 | - | - | . | -
Cc1ccccc1CN1CCC(N2CCC(C(=O)NCC3CCCO3)CC2)CC1 (centres undefined) | - | . | . | . | . | .
CCOC(=O)C1CCN(C(=O)CCCOc2ccccc2)CC1 | - | - | - | - | - | -
CCSc1nccc(-c2nn(-c3ccc(C)cc3)ccc2=O)n1 | - | . | 31 | 50 | 133 | 38
CC(C)(C)c1ccccc1NC(=S)NC1CCCCC1 | - | - | - | - | - | 40
Cc1[nH]c2ccccc2c1C(=O)C(=O)Nc1ccc2c(c1)OCO2 | - | . | . | . | . | .
O=C(Cn1nc(-c2ccccc2)c2ccccc2c1=O)Nc1ccc(F)cc1 | - | . | - | . | - | -
SMILES | IEC-6 tox | APP transl inh | Ba/F3 V617F tox | MT stabilizer | b-catenin transl | BaF3 parental
CCOc1ccc(-c2nnn(CC(=O)c3cc(OC)ccc3OC)n2)cc1 | - | - | - | 50 | - | -
COc1ccc(CNCC(O)COc2cccc3c2OC(C)(C)C3)cc1 (centres undefined) | - | - | - | - | - | 29
COc1ccc2[nH]c(C)cc(=O)c2c1 | - | - | - | - | - | -
CCCCOc1ccc(Br)cc1CSC(=N)N | - | 52 | 30 | - | - | 34
COc1ccc(N2CC(C(=O)Nc3ccccc3C(=O)NC3CC3)CC2=O)cc1 (centres undefined) | - | . | . | . | . | .
Cc1nn2c(=O)cc(COC(=O)c3ccc(S(=O)(=O)N4CCCCC4)cc3)nc2s1 | - | - | - | 15 | . | -
O=C(NCCN1CCOCC1)c1cccc(S(=O)(=O)N2CCCCCC2)c1 | - | - | - | - | . | -
Cc1nn(C)c(C(=O)Nc2c(C)nn(Cc3c(F)c(F)c(F)c(F)c3F)c2C)c1Br | - | . | . | . | . | .
Cn1c(Cl)c(C(=O)Nc2ccc(Cl)cc2)c2ccccc21 | - | - | - | 27.8 | - | -
CCC(CNc1cc(OC)cc2cccnc12)NC1CCCCC1 (centres undefined) | - | . | 42.7 | . | - | 27.4
